Measured values reported in ChEMBL document CHEMBL4811254, “Beyond Basicity: Discovery of Nonbasic DENV-2 Protease Inhibitors with Potent Activity in Cell Culture” (J Med Chem, 2021).
Active and inactive are the calls of the source. How the calls were made is not given here.

What was measured:
[1] = molecular target: Trypsin (Homo sapiens) (UniProt P07477+P07478+P35030); experiment: Inhibition of trypsin (unknown origin) using Boc-Val-Pro-Arg-AMC as substrate at 50 uM preincubated with enzyme for 15 mins followed by substrate addition and measured for 15 mins by fluorimetric assay; assay type: protein assay; conditions: time 30.0 min
[2] = molecular target: Genome polyprotein (dengue virus type 2) (UniProt P29990); experiment: Inhibition of NS2B-NS3 protease in DENV2proHeLa system assessed as inhibition of luciferase signal at 12.5 uM incubated for 24 hrs by luciferase reporter gene assay; assay type: cell-based; conditions: HeLa
Outline: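 Stable DENV2proHeLa cells seeded at 2 × 10⁴/well and dosed immediately, then incubated 24 h at 37 °C. Cells lysed 15 min at room temperature. Luciferase read with coelenterazine (2.75 μM in PBS) injection, luminescence 5 s. Triplicates; percent inhibition calculated relative to untreated control; background from cell-free wells.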

[3] = Cytotoxicity against human HeLa cells assessed as reduction in cell viability incubated for 24 hrs by CellTiter-Blue assay; assay type: cell-based
Outline: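 Viability by CellTiter-Blue in HeLa or Huh-7 cells exposed to compound dilutions. Plates run in parallel with the reporter assay (HeLa) or the virus titer assay (Huh-7).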

[4] = molecular target: Genome polyprotein (dengue virus type 2, UniProt P29990); experiment: Inhibition of NS2B-NS3 protease in DENV2proHeLa system assessed as inhibition of luciferase signal incubated for 24 hrs by luciferase reporter gene assay; assay type: cell-based, HeLa
Outline: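 HeLa cells stably carrying the reporter system, 2 × 10⁴ per well, given inhibitor at seeding and held 24 h at 37 °C. Cells lysed 15 min at room temperature. Luciferase read for 5 s after injecting coelenterazine (2.75 μM in PBS). Triplicate wells per concentration; percent inhibition taken against untreated cells. EC50/EC90 from 4-parameter dose-response fit, background from cell-free wells subtracted.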

[5] = molecular target: Prothrombin (Homo sapiens) (UniProt P00734); experiment: Inhibition of thrombin in human plasma using Boc-Val-Pro-Arg-AMC as substrate at 25 uM preincubated with enzyme for 15 mins followed by substrate addition and measured for 15 mins by fluorimetric assay; assay type: cell-free; conditions: time 30.0 min

## Cc1ccc(C)c(OCCCC(C)(C)C(=O)N[C@H](C(=O)Nc2cccc(C(N)=O)c2)c2ccc(OCc3ccccc3)cc2)c1
[1]
  inhibition: inactive
[2]
  inhibition: 82%
[3]
  CC50 at 24 h: > 25 µM
[4]
  EC50: 1.7 µM
[5]
  inhibition: inactive

## NC(=O)c1ccc(CNC(=O)[C@@H](NC(=O)CCc2ccccc2)c2ccc(OCc3ccccc3)cc2)cc1
[1]
  inhibition: inactive
[2]
  inhibition: 57%
[3]
  CC50 at 24 h: > 50 µM
[4]
  EC50: 12 µM
[5]
  inhibition: inactive

## NC(=O)c1ccc(CNC(=O)[C@@H](NC(=O)/C=C/c2ccccc2)c2ccc(OCc3ccccc3)cc2)cc1
[1]
  inhibition: inactive
[2]
  inhibition: 34%
[3]
  CC50 at 24 h: > 50 µM
[5]
  inhibition: inactive

## CCCCCC(=O)N[C@H](C(=O)NCc1ccc(C(=O)O)cc1)c1ccc(OCc2ccccc2)cc1
[1]
  inhibition: inactive
[2]
  inhibition: 14%
[3]
  CC50 at 24 h: > 50 µM
[5]
  inhibition: inactive

## CCCCCC(=O)N[C@@H](C(=O)NCc1ccc(C(N)=O)cc1)c1ccc(OCc2ccc(C(F)(F)F)cc2)cc1
[1]
  inhibition: inactive
[2]
  inhibition: 42%
[3]
  CC50 at 24 h: > 50 µM
[5]
  inhibition: inactive

## CCCCCC(=O)N[C@H](C(=O)NCC1CCC(C(N)=O)CC1)c1ccc(OCc2ccccc2)cc1 (some centres not stated)
[1]
  inhibition: inactive
[2]
  inhibition: 29%
[3]
  CC50 at 24 h: > 50 µM
[5]
  inhibition: inactive

## CCCCCC(=O)N[C@H](C(=O)Nc1ccc(S(N)(=O)=O)cc1)c1ccc(OCc2ccccc2)cc1
[1]
  inhibition: inactive
[2]
  inhibition: < 10%
[3]
  CC50 at 24 h: > 50 µM
[5]
  inhibition: inactive

## Cc1ccc(C(=O)c2cc(O)c(O)c([N+](=O)[O-])c2)cc1 [TOLCAPONE]
[2]
  inhibition: 59%
[3]
  CC50 at 24 h: > 25 µM
[4]
  EC50: 7.1 µM

## CCCCCC(=O)N[C@H](C(=O)Nc1ccccc1C(N)=O)c1ccc(OCc2ccccc2)cc1
[1]
  inhibition: inactive
[2]
  inhibition: 13%
[3]
  CC50 at 24 h: > 50 µM
[5]
  inhibition: inactive

## NC(=O)c1ccc(CNC(=O)[C@@H](NC(=O)c2cccs2)c2ccc(OCc3ccccc3)cc2)cc1
[1]
  inhibition: inactive
[2]
  inhibition: 72%
[3]
  CC50 at 24 h: > 50 µM
[4]
  EC50: 8.4 µM
[5]
  inhibition: inactive

## NC(=O)c1cccc(NC(=O)[C@@H](NC(=O)c2ccc3ccccc3c2)c2ccc(OCc3ccccc3)cc2)c1
[1]
  inhibition: inactive
[2]
  inhibition: 71%
[3]
  CC50 at 24 h: > 100 µM
[4]
  EC50: 4.5 µM
[5]
  inhibition: inactive

## COc1cccc(COc2ccc([C@H](NC(=O)c3ccc(Oc4ccccc4)cc3)C(=O)Nc3cccc(C(N)=O)c3)cc2)c1
[1]
  inhibition: inactive
[2]
  inhibition: 73%
[3]
  CC50 at 24 h: > 100 µM
[4]
  EC50: 2.1 µM
[5]
  inhibition: inactive

## CCCCCC(=O)N[C@H](C(=O)NCc1ccc(C(N)=O)cc1)c1ccc(O)cc1
[1]
  inhibition: inactive
[2]
  inhibition: < 10%
[3]
  CC50 at 24 h: > 100 µM
[5]
  inhibition: inactive

## CCCC(O)C(=O)N[C@H](C(=O)NCc1ccc(C(N)=O)cc1)c1ccc(OCc2ccccc2)cc1 (some centres not stated)
[1]
  inhibition: inactive
[2]
  inhibition: < 10%
[3]
  CC50 at 24 h: > 50 µM
[5]
  inhibition: inactive

## CCCCCC(=O)N[C@H](C(=O)N1CCC(C(N)=O)CC1)c1ccc(OCc2ccccc2)cc1
[1]
  inhibition: inactive
[2]
  inhibition: 28%
[3]
  CC50 at 24 h: > 50 µM
[5]
  inhibition: inactive

## CCCCCC(=O)N[C@H](C(=O)NCCc1ccc(O)cc1)c1ccc(OCc2ccccc2)cc1
[1]
  inhibition: inactive
[2]
  inhibition: 58%
[3]
  CC50 at 24 h: > 25 µM
[4]
  EC50: 10 µM
[5]
  inhibition: inactive

## NC(=O)c1cccc(NC(=O)[C@@H](NC(=O)c2ccc(-c3ccccc3)cc2)c2ccc(OCc3ccccc3)cc2)c1
[1]
  inhibition: inactive
[2]
  inhibition: 79%
[3]
  CC50 at 24 h: > 100 µM
[4]
  EC50: 1.7 µM
[5]
  inhibition: inactive

## NC(=O)c1cccc(NC(=O)[C@@H](NC(=O)C2CCN(c3ccccc3)CC2)c2ccc(OCc3ccccc3)cc2)c1
[1]
  inhibition: inactive
[2]
  inhibition: 46%
[3]
  CC50 at 24 h: > 50 µM
[5]
  inhibition: inactive

## CCCCCC(=O)N[C@H](C(=O)NCc1ccccc1)c1ccc(OCc2ccccc2)cc1
[1]
  inhibition: inactive
[2]
  inhibition: < 10%
[3]
  CC50 at 24 h: > 50 µM
[5]
  inhibition: inactive

## CCCCCCCC(=O)N[C@H](C(=O)Nc1cccc(C(N)=O)c1)c1ccc(OCc2ccccc2)cc1
[1]
  inhibition: inactive
[2]
  inhibition: 66%
[3]
  CC50 at 24 h: > 12.5 µM
[4]
  EC50: 2.2 µM
[5]
  inhibition: inactive

## CCCCCC(=O)N[C@H](C(=O)Nc1ccc(OC)cc1)c1ccc(OCc2ccccc2)cc1
[1]
  inhibition: inactive
[2]
  inhibition: 10%
[3]
  CC50 at 24 h: > 25 µM
[5]
  inhibition: inactive

## CCCCCC(=O)N[C@H](C(=O)NCc1cccc(OC)c1)c1ccc(OCc2ccccc2)cc1
[1]
  inhibition: inactive
[2]
  inhibition: < 10%
[3]
  CC50 at 24 h: > 50 µM
[5]
  inhibition: inactive

## CC(C)CCOc1ccc(C(=O)N[C@H](C(=O)Nc2cccc(C(N)=O)c2)c2ccc(OCc3ccccc3)cc2)cc1
[1]
  inhibition: inactive
[2]
  inhibition: 49%
[3]
  CC50 at 24 h: > 50 µM
[5]
  inhibition: inactive

## NC(=O)c1ccc(CNC(=O)[C@@H](NC(=O)c2cc3ccccc3s2)c2ccc(OCc3ccccc3)cc2)cc1
[1]
  inhibition: inactive
[2]
  inhibition: 71%
[3]
  CC50 at 24 h: > 50 µM
[4]
  EC50: 6.6 µM
[5]
  inhibition: inactive

## NC(=O)c1cccc(NC(=O)[C@@H](NC(=O)c2ccc(Oc3cccc(Cl)c3)cc2)c2ccc(OCc3ccccc3)cc2)c1
[1]
  inhibition: inactive
[2]
  inhibition: 87%
[3]
  CC50 at 24 h: > 100 µM
[4]
  EC50: 1 µM
[5]
  inhibition: inactive

## CCCCCC(=O)N[C@H](C(=O)NCc1ccc(C(N)=O)cc1)c1ccc(OCc2ccc(C(F)(F)F)cc2)cc1
[1]
  inhibition: inactive
[2]
  inhibition: 53%
[3]
  CC50 at 24 h: > 100 µM
[4]
  EC50: 9.8 µM
[5]
  inhibition: inactive

## CCCCCC(=O)N[C@H](C(=O)NCCc1ccc(C(N)=O)cc1)c1ccc(OCc2ccccc2)cc1
[1]
  inhibition: inactive
[2]
  inhibition: 62%
[3]
  CC50 at 24 h: > 100 µM
[4]
  EC50: 7.7 µM
[5]
  inhibition: inactive

## NC(=O)c1ccc(CNC(=O)[C@@H](NCc2ccccc2)c2ccc(OCc3ccccc3)cc2)cc1
[1]
  inhibition: inactive
[2]
  inhibition: 36%
[3]
  CC50 at 24 h: > 50 µM
[5]
  inhibition: inactive

## CCCCCC(=O)N[C@H](C(=O)NCc1ccc(NC(N)=O)cc1)c1ccc(OCc2ccccc2)cc1
[1]
  inhibition: inactive
[5]
  inhibition: inactive

## COCCOCC(=O)N[C@H](C(=O)NCc1ccc(C(N)=O)cc1)c1ccc(OCc2ccccc2)cc1
[1]
  inhibition: inactive
[2]
  inhibition: 27%
[3]
  CC50 at 24 h: > 50 µM
[5]
  inhibition: inactive

## NC(=O)c1ccc(CNC(=O)[C@@H](NC(=O)C2CCC2)c2ccc(OCc3ccccc3)cc2)cc1
[1]
  inhibition: inactive
[2]
  inhibition: 45%
[3]
  CC50 at 24 h: > 50 µM
[5]
  inhibition: inactive

## CCCCCC(=O)N[C@@H](C(=O)NCc1ccc(C(N)=O)cc1)c1ccc(OCc2ccccc2)cc1
[1]
  inhibition: inactive
[2]
  inhibition: 35%
[3]
  CC50 at 24 h: > 50 µM
[5]
  inhibition: inactive

## CCCCCC(=O)N[C@H](C(=O)NCc1ccc(C(=O)NO)cc1)c1ccc(OCc2ccccc2)cc1
[1]
  inhibition: inactive
[2]
  inhibition: 40%
[3]
  CC50 at 24 h: > 50 µM
[5]
  inhibition: inactive

## NC(=O)c1ccc(CNC(=O)[C@@H](N)c2ccc(OCc3ccccc3)cc2)cc1
[1]
  inhibition: inactive
[2]
  inhibition: 33%
[3]
  CC50 at 24 h: > 50 µM
[5]
  inhibition: inactive

## CCCCCC(=O)N[C@H](C(=O)NCc1ccc(C(N)=O)cc1)c1ccccc1
[1]
  inhibition: inactive
[2]
  inhibition: 15%
[3]
  CC50 at 24 h: > 50 µM
[5]
  inhibition: inactive

## CCCCCC(=O)N[C@H](C(=O)Nc1ccc(CC(N)=O)cc1)c1ccc(OCc2ccccc2)cc1
[1]
  inhibition: inactive
[2]
  inhibition: 47%
[3]
  CC50 at 24 h: > 50 µM
[5]
  inhibition: inactive

## NCCCCCC(=O)N[C@H](C(=O)NCc1ccc(C(N)=O)cc1)c1ccc(OCc2ccccc2)cc1
[1]
  inhibition: inactive
[2]
  inhibition: 14%
[3]
  CC50 at 24 h: > 50 µM
[5]
  inhibition: inactive

## CCCCCC(=O)N[C@H](C(=O)NCc1ccc(C(N)=O)cc1)c1ccc(C(F)(F)F)cc1
[1]
  inhibition: inactive
[2]
  inhibition: 31%
[3]
  CC50 at 24 h: > 50 µM
[5]
  inhibition: inactive

## CCCCCC(=O)N[C@H](C(=O)NCc1ccc(Cl)cc1)c1ccc(OCc2ccccc2)cc1
[1]
  inhibition: inactive
[2]
  inhibition: 14%
[3]
  CC50 at 24 h: > 50 µM
[5]
  inhibition: inactive

## CCCCCC(=O)N[C@@H](Cc1ccccc1)C(=O)NCc1ccc(C(N)=O)cc1
[1]
  inhibition: inactive
[2]
  inhibition: < 10%
[3]
  CC50 at 24 h: > 50 µM
[5]
  inhibition: inactive

## CCCCCC(=O)N[C@H](C(=O)NCCc1ccccc1)c1ccc(OCc2ccccc2)cc1
[1]
  inhibition: inactive
[3]
  CC50 at 24 h: < 12.5 µM
[5]
  inhibition: inactive
